# Source: ChEMBL document CHEMBL1134346, “Labeling and evaluation of N-[11C]methylated quinoline-2-carboxamides as potential radioligands for visualization of peripheral benzodiazepine receptors” (J Med Chem, 2001)
# Species: Rattus norvegicus
# Experiment: Tissue (spleen) distribution in Albino male CD rats after 5 minutes expressed as percent of injected dose per gram of organ.
# Format: ADME, organism-based
# Settings: in vivo
# Procedure, shortened: (§1)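 Male albino CD rats (225-250 g) received the 11C-labelled radioligand in saline by tail-vein injection. Three rats per time point were decapitated under light ether anaesthesia at 5, 15, 30, 60 or 90 min. Blood was collected heparinized and plasma separated by centrifugation. The pituitary was dissected from the brain. Lung, liver (three-lobe pieces) and right deltoid muscle were sampled, washed in cold saline, gamma-counted and weighed. Results are %I.D./g.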
row,SMILES,I.D./g [%]
1,Cc1c(C(=O)N(C)Cc2ccccc2)nc2ccccc2c1-c1ccccc1,0.28

# Species: Rattus norvegicus
# Experiment: Tissue (testicle) distribution in Albino male CD rats after 15 minutes expressed as percent of injected dose per gram of organ.
# Format: ADME, organism-based
# Settings: in vivo, 0.25 h
# Procedure, shortened: as §1
row,SMILES,I.D./g [%]
1,Cc1c(C(=O)N(C)Cc2ccccc2)nc2ccccc2c1-c1ccccc1,0.12

# Species: Rattus norvegicus
# Experiment: Tissue (testicle) distribution in Albino male CD rats after 60 minutes expressed as percent of injected dose per gram of organ.
# Format: ADME, organism-based
# Settings: in vivo, 1 h
# Procedure, shortened: as §1
row,SMILES,I.D./g [%]
1,Cc1c(C(=O)N(C)Cc2ccccc2)nc2ccccc2c1-c1ccccc1,0.15

# Species: Rattus norvegicus
# Experiment: Tissue (testicle) distribution in Albino male CD rats after 90 minutes expressed as percent of injected dose per gram of organ.
# Format: ADME, organism-based
# Settings: in vivo, 1.5 h
row,SMILES,I.D./g [%]
1,Cc1c(C(=O)N(C)Cc2ccccc2)nc2ccccc2c1-c1ccccc1,0.2

# Species: Rattus norvegicus
# Experiment: Tissue (kidney) distribution in Albino male CD rats after 30 minutes expressed as percent of injected dose per gram of organ.
# Format: ADME, organism-based
# Settings: in vivo, 0.5 h
# Procedure, shortened: (§2)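 Radioligand given in saline into tail vein of male albino CD rats (225-250 g); 100-200 µCi per animal, 1-2 Ci/µmol at injection depending on radioligand. Three rats per time point were decapitated under light ether anaesthesia. Blood, plasma, brain regions and washed organs were weighed and gamma-counted. Uptake is %I.D./g tissue, mean ± SD.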
row,SMILES,I.D./g [%]
1,Cc1c(C(=O)N(C)Cc2ccccc2)nc2ccccc2c1-c1ccccc1,1.05

# Species: Rattus norvegicus
# Experiment: Tissue (kidney) distribution in Albino male CD rats after 90 minutes expressed as percent of injected dose per gram of organ.
# Format: ADME, organism-based
# Settings: in vivo, 1.5 h
# Procedure, shortened: as §2
row,SMILES,I.D./g [%]
1,Cc1c(C(=O)N(C)Cc2ccccc2)nc2ccccc2c1-c1ccccc1,1.34

# Species: Rattus norvegicus
# Experiment: Tissue (liver) distribution in Albino male CD rats after 30 minutes expressed as percent of injected dose per gram of organ.
# Format: ADME, organism-based
# Settings: in vivo, 0.5 h
# Procedure, shortened: as §1
row,SMILES,I.D./g [%]
1,Cc1c(C(=O)N(C)Cc2ccccc2)nc2ccccc2c1-c1ccccc1,0.43

# Species: Rattus norvegicus
# Experiment: Tissue (liver) distribution in Albino male CD rats after 5 minutes expressed as percent of injected dose per gram of organ.
# Format: ADME, organism-based
# Settings: in vivo
# Procedure, shortened: as §1
row,SMILES,I.D./g [%]
1,Cc1c(C(=O)N(C)Cc2ccccc2)nc2ccccc2c1-c1ccccc1,0.37

# Species: Rattus norvegicus
# Experiment: Tissue (liver) distribution in Albino male CD rats after 90 minutes expressed as percent of injected dose per gram of organ.
# Format: ADME, organism-based
# Settings: in vivo, 1.5 h
# Procedure, shortened: as §1
row,SMILES,I.D./g [%]
1,Cc1c(C(=O)N(C)Cc2ccccc2)nc2ccccc2c1-c1ccccc1,0.4

# Species: Rattus norvegicus
# Experiment: Tissue (lung) concentration of radioactivity at 30 min post-injection into Albino male CD rats with vehicle.
# Format: ADME, organism-based
# Settings: in vivo, 0.5 h
# Procedure, shortened: (§3)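 Blocking study in male albino CD rats, five per group. Immediately before the 11C radioligand (in saline, i.v. tail vein), rats received 30 µL tail-vein PK 11195 (5 mg/kg; 1.4-1.6 mg) in DMSO:EtOH 1:1, or vehicle. Rats were decapitated at 30 min. Tissues were dissected, washed, gamma-counted and weighed as in the biodistribution study. Results are %I.D./g.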
row,SMILES,I.D./g [%]
1,Cc1c(C(=O)N(C)Cc2ccccc2)nc2ccccc2c1-c1ccccc1,0.35

# Species: Rattus norvegicus
# Experiment: Tissue (lung) distribution in Albino male CD rats after 60 minutes expressed as percent of injected dose per gram of organ.
# Format: ADME, organism-based
# Settings: in vivo, 1 h
# Procedure, shortened: as §1
row,SMILES,I.D./g [%]
1,Cc1c(C(=O)N(C)Cc2ccccc2)nc2ccccc2c1-c1ccccc1,1.48

# Species: Rattus norvegicus
# Experiment: Tissue (lung) distribution in Albino male CD rats after 90 minutes expressed as percent of injected dose per gram of organ.
# Format: ADME, organism-based
# Settings: in vivo, 1.5 h
# Procedure, shortened: as §1
row,SMILES,I.D./g [%]
1,Cc1c(C(=O)N(C)Cc2ccccc2)nc2ccccc2c1-c1ccccc1,1.21

# Species: Rattus norvegicus
# Experiment: Tissue (blood) distribution in Albino male CD rats after 30 minutes expressed as percent of injected dose per gram of organ.
# Format: ADME, organism-based
# Settings: in vivo, 0.5 h
# Procedure, shortened: as §2
row,SMILES,I.D./g [%]
1,Cc1c(C(=O)N(C)Cc2ccccc2)nc2ccccc2c1-c1ccccc1,0.06

# Species: Rattus norvegicus
# Experiment: Tissue (adrenal gland) distribution in Albino male CD rats after 30 minutes expressed as percent of injected dose per gram of organ.
# Format: ADME, organism-based
# Settings: in vivo, 0.5 h
# Procedure, shortened: as §2
row,SMILES,I.D./g [%]
1,Cc1c(C(=O)N(C)Cc2ccccc2)nc2ccccc2c1-c1ccccc1,2.99

# Species: Rattus norvegicus
# Experiment: Tissue (adrenal gland) distribution in Albino male CD rats after 60 minutes expressed as percent of injected dose per gram of organ.
# Format: ADME, organism-based
# Settings: in vivo, 1 h
# Procedure, shortened: as §2
row,SMILES,I.D./g [%]
1,Cc1c(C(=O)N(C)Cc2ccccc2)nc2ccccc2c1-c1ccccc1,4

# Species: Rattus norvegicus
# Experiment: Tissue (spleen) distribution in Albino male CD rats after 15 minutes expressed as percent of injected dose per gram of organ.
# Format: ADME, organism-based
# Settings: in vivo, 0.25 h
row,SMILES,I.D./g [%]
1,Cc1c(C(=O)N(C)Cc2ccccc2)nc2ccccc2c1-c1ccccc1,1.27

# Species: Rattus norvegicus
# Experiment: Tissue (spleen) distribution in Albino male CD rats after 30 minutes expressed as percent of injected dose per gram of organ.
# Format: ADME, organism-based
# Settings: in vivo, 0.5 h
# Procedure, shortened: as §1
row,SMILES,I.D./g [%]
1,Cc1c(C(=O)N(C)Cc2ccccc2)nc2ccccc2c1-c1ccccc1,1.46

# Species: Rattus norvegicus
# Experiment: Tissue (muscle) concentration of radioactivity at 30 min post-injection into Albino male CD rats with vehicle.
# Format: ADME, organism-based
# Settings: in vivo, 0.5 h
# Procedure, shortened: as §3
row,SMILES,I.D./g [%]
1,Cc1c(C(=O)N(C)Cc2ccccc2)nc2ccccc2c1-c1ccccc1,0.03

# Species: Rattus norvegicus
# Experiment: Tissue (muscle) distribution in Albino male CD rats after 5 minutes expressed as percent of injected dose per gram of organ.
# Format: ADME, organism-based
# Settings: in vivo
# Procedure, shortened: as §1
row,SMILES,I.D./g [%]
1,Cc1c(C(=O)N(C)Cc2ccccc2)nc2ccccc2c1-c1ccccc1,0.19

# Species: Rattus norvegicus
# Experiment: Tissue (cortex) distribution in Albino male CD rats after 15 minutes expressed as percent of injected dose per gram of organ.
# Format: ADME, organism-based
# Settings: in vivo, 0.25 h
# Procedure, shortened: as §2
row,SMILES,I.D./g [%]
1,Cc1c(C(=O)N(C)Cc2ccccc2)nc2ccccc2c1-c1ccccc1,0.17
